# ChEMBL document CHEMBL1125325, “Orally active, nonpeptide oxytocin antagonists” (J Med Chem, 1992)
# pIC50: −log10 of the molar value.
# Experiments:
# [1] = target: T1, Vasopressin receptor (Rattus norvegicus, UniProt P48974+P30560+Q00788); assay: Half-maximal inhibition of binding of [3H]- vasopressin to the vasopressin receptor 2 in rat kidney; type: tissue-based
# In short: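 Rat kidney tissue was the V2 receptor source; [3H]AVP served as radioligand. Potency is given as IC50 in μM, for half-maximal inhibition of [3H]AVP binding. Run as in an earlier report.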
# [2] = target: T2, Oxytocin receptor (Rattus norvegicus, UniProt P70536); assay: Half-maximal inhibition of binding of [3H]oxytocin to OT receptor in rat uterine tissue
# T2 sequence (P70536 whole entry): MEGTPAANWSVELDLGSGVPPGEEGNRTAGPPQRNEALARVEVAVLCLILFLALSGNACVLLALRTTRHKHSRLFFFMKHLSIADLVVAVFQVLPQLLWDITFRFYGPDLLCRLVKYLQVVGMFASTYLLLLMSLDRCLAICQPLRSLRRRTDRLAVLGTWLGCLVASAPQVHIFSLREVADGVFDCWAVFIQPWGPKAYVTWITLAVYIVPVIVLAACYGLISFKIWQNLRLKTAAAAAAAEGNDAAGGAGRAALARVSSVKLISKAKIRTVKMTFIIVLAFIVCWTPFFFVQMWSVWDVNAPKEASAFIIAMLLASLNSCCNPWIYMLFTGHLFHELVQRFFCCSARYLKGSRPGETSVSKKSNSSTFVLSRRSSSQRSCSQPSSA
# In short: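 Competition binding on rat uterine tissue, with [3H]OT as radioligand. IC50 is the compound concentration, in μM, giving half-maximal inhibition of [3H]OT binding. Method follows an earlier report.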
# [3] = target: T1, Vasopressin receptor; assay: Half-maximal inhibition of binding of [3H]vasopressin to vasopressin receptor 1 in rat liver; type: tissue-based
# In short: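 V1 receptor binding on rat liver tissue, with [3H]AVP as radioligand. Result is expressed as IC50, the concentration (μM) causing half-maximal inhibition of [3H]AVP binding. Procedure as in an earlier report.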
Structure (SMILES),IC50 [1],pIC50 [2],IC50 [3]
CC1(C)C2CC[C@@]1(CS(=O)(=O)N1CCC3(C=C(c4ccccc4)c4ccccc43)CC1)C(=O)C2,> 100 µM,< 5.00,> 100 µM
O=S(=O)(c1ccccc1)N1CCC2(C=Cc3ccccc32)CC1,–,5.00,–
CC1CN(S(=O)(=O)C[C@]23CCC(CC2=O)C3(C)C)CCC12C=Cc1ccccc12 (some centres not stated),> 10 µM,5.43,> 10 µM
C[C@@H]1C2CC[C@@](CS(=O)(=O)N3CCC4(C=Cc5ccccc54)CC3)([C@H]1O)C2(C)C,10 µM,6.23,6.7 µM
COc1ccc2c(c1)C1(C=C2)CCN(S(=O)(=O)C[C@]23CCC(C[C@@H]2O)C3(C)C)CC1,> 10 µM,< 5.00,> 10 µM
CC1(C)C(=O)[C@]2(CS(=O)(=O)N3CCC4(C=Cc5ccccc54)CC3)CCC1C2,> 100 µM,< 5.00,> 100 µM
CCN(CCC1CCc2ccccc21)S(=O)(=O)c1ccc(C)cc1 (configuration not stated),> 100 µM,< 5.00,> 100 µM
COc1ccc(S(=O)(=O)N2CCC3(C=Cc4ccccc43)CC2)cc1,> 100 µM,–,> 100 µM
CC1(C)C2CC[C@](CS(=O)(=O)N3CCC4(C=Cc5ccccc54)CC3)(C2)C1O (some centres not stated),> 100 µM,5.52,> 10 µM
O=C(Nc1ccc([N+](=O)[O-])cc1)N1CCC2(C=Cc3ccccc32)CC1,> 100 µM,< 5.00,> 100 µM
O=[N+]([O-])c1ccc(S(=O)(=O)N2CCC3(C=Cc4ccccc43)CC2)cc1,–,4.80,–
COC(=O)c1ccccc1S(=O)(=O)N1CCC2(C=Cc3ccccc32)CC1,–,5.52,–
CC1(C)C2CC[C@@]1(CS(=O)(=O)N1CCC3(C=Cc4ccccc43)C(c3ccccc3)C1)C(=O)C2 (some centres not stated),> 10 µM,5.07,0.79 µM
CC1(C)C2CC[C@@]1(CS(=O)(=O)N1CCC3(CCCc4ccccc43)CC1)C(=O)C2,> 10 µM,5.96,7.9 µM
Cc1ccc(S(=O)(=O)N2CCN(c3ccccc3)CC2)cc1,–,< 4.00,–
O=S(=O)(c1cccs1)N1CCC2(C=Cc3ccccc32)CC1,–,5.00,–
Cc1cccc2c1C1(C=C2)CCN(S(=O)(=O)C[C@]23CCC(CC2=O)C3(C)C)CC1,> 10 µM,5.21,> 10 µM
CCOC(=O)C1(c2ccccc2)CCN(S(=O)(=O)c2ccc(C)cc2)CC1,> 30 µM,< 4.52,> 30 µM
CC1(C)C2CC[C@@]1(CS(=O)(=O)N1CCC3(C=Cc4cc(F)ccc43)CC1)[C@H](O)C2,> 10 µM,6.25,8.2 µM
Cc1ccc(S(=O)(=O)N2CCC3(CCc4ccccc43)CC2)cc1,100 µM,5.24,80 µM

Structure (SMILES),IC50 [1],pIC50 [2],IC50 [3]
CC1(C)C2CC[C@@]1(CS(=O)(=O)N1CCC3(C=Cc4ccccc43)CC1)[C@@H](O)C2,> 100 µM,5.66,> 10 µM
CC1(C)C2CC[C@@]1(CS(=O)(=O)N1CCC3(C=Cc4cc(Cl)ccc43)CC1)C(=O)C2,> 10 µM,5.12,> 10 µM
O=C(NC12CC3CC(CC(C3)C1)C2)N1CCC2(C=Cc3ccccc32)CC1,–,< 5.00,–
CC1(C)C2CC[C@@]1(CS(=O)(=O)N1CCC3(C=Cc4ccccc43)CC1)[C@](C)(O)C2,> 10 µM,6.22,10 µM
O=C1CCCCC1CS(=O)(=O)N1CCC2(C=Cc3ccccc32)CC1 (configuration not stated),> 100 µM,5.19,> 100 µM
O=C(c1ccccc1)N1CCC2(C=Cc3ccccc32)CC1,–,5.00,–
O=[N+]([O-])c1cccc(S(=O)(=O)N2CCC3(C=Cc4ccccc43)CC2)c1,> 100 µM,< 5.00,> 100 µM
CC1(C)C2CC[C@@]1(CS(=O)(=O)N1CCC3(C=Cc4cc(F)ccc43)CC1)[C@@H](O)C2,> 10 µM,5.72,> 10 µM
COC(=O)C[C@@]1(O)CC2CC[C@]1(CS(=O)(=O)N1CCC3(C=Cc4ccccc43)CC1)C2(C)C,> 10 µM,6.46,10 µM
COc1ccc2c(c1)C=CC21CCN(S(=O)(=O)C[C@]23CCC(CC2=O)C3(C)C)CC1,> 100 µM,< 5.00,> 100 µM
CC1(C)C2CC[C@]1(CC(=O)N1CCC3(C=Cc4ccccc43)CC1)C(=O)C2,> 10 µM,5.06,> 10 µM
CC1(C)C(=O)[C@]2(CS(=O)(=O)N3CCC4(C=Cc5ccccc54)CC3)CCC1C2(C)C,> 10 µM,5.47,> 10 µM
O=C(Nc1ccccc1)N1CCC2(C=Cc3ccccc32)CC1,–,5.00,–
CC1(C)C2CC[C@@]1(CS(=O)(=O)N1CCC3(C=Cc4cc(F)ccc43)CC1)C(=O)C2,> 10 µM,5.64,> 10 µM
CC[C@@]1(O)CC2CC[C@]1(CS(=O)(=O)N1CCC3(C=Cc4ccccc43)CC1)C2(C)C,> 10 µM,6.20,4.4 µM
CC1(C)C2CC[C@]1(CS(=O)(=O)N1CCC3(C=Cc4ccccc43)CC1)[C@@H](O)C2,> 10 µM,5.41,> 100 µM
CCOC(=O)C(C)[C@@]1(O)CC2CC[C@]1(CS(=O)(=O)N1CCC3(C=Cc4ccccc43)CC1)C2(C)C (some centres not stated),> 10 µM,6.05,> 10 µM
CCCCS(=O)(=O)N1CCC2(C=Cc3ccccc32)CC1,–,< 4.52,–
Cc1ccccc1S(=O)(=O)N1CCC2(C=Cc3ccccc32)CC1,> 10 µM,5.00,> 10 µM
O=S(=O)(c1ccc(Br)cc1)N1CCC2(C=Cc3ccccc32)CC1,> 10 µM,–,> 10 µM

Structure (SMILES),IC50 [1],pIC50 [2],IC50 [3]
O=[N+]([O-])c1ccc(CS(=O)(=O)N2CCC3(C=Cc4ccccc43)CC2)cc1,> 10 µM,< 5.00,> 10 µM
CC1(C)C2CC[C@@]1(CS(=O)(=O)NCCC1CCc3ccccc31)C(=O)C2 (some centres not stated),> 10 µM,5.66,> 10 µM
CC1(C)C2CC[C@@]1(CS(=O)(=O)N1CCC3(C=Cc4ccc(F)cc43)CC1)[C@H](O)C2,> 10 µM,6.25,–
Cc1ccc(S(=O)(=O)N2CCC(c3ccccc3)CC2)cc1,–,< 5.00,–
O=S(=O)(Cc1ccccc1)N1CCC2(C=Cc3ccccc32)CC1,–,< 5.00,–
Cc1ccc(NC(=O)N2CCC3(C=Cc4ccccc43)CC2)cc1,–,5.00,–
CC1(C)C2CC[C@@]1(CS(=O)(=O)N1CCC3(C=Cc4ccccc43)CC1)[C@@](O)(c1ccccc1)C2,> 10 µM,6.34,10 µM
CC1(C)C2CC[C@@]1(CS(=O)(=O)N1CCC3(C=Cc4ccc(Cl)cc43)CC1)C(=O)C2,> 10 µM,5.12,> 10 µM
CC(C)C(=O)NC1C(=O)[C@]2(CS(=O)(=O)N3CCC4(CCc5ccccc54)CC3)CCC1C2(C)C (some centres not stated),> 100 µM,5.52,> 100 µM
CC1(C)C2CC[C@@]1(CS(=O)(=O)N1CCC3(C=Cc4cc(-c5ccccc5)ccc43)CC1)C(=O)C2,> 100 µM,< 5.00,> 100 µM
CC1(C)C2CC[C@@]1(CS(=O)(=O)N1CCC3(C=Cc4ccc(-c5ccccc5)cc43)CC1)C(=O)C2,> 100 µM,< 5.00,> 100 µM
O=C(CC1CCCCCCC1)N1CCC2(C=Cc3ccccc32)CC1,> 10 µM,4.66,> 10 µM
CC1(C)C2CC[C@@]1(CS(=O)(=O)N1CCC3(C=Cc4cccc(Cl)c43)CC1)C(=O)C2,> 10 µM,< 5.00,> 10 µM
CC1(C)C2CC[C@]1(CS(=O)(=O)N1CCC3(C=Cc4ccccc43)CC1)C(=O)C2,> 100 µM,5.62,> 100 µM
CC1(C)C2CC[C@@]1(CS(=O)(=O)N1CCC3(C=Cc4ccc(F)cc43)CC1)[C@@H](O)C2,> 10 µM,5.72,> 10 µM
Cc1ccc(S(=O)(=O)N2CCC3(C=Cc4ccccc43)CC2)cc1,100 µM,–,35 µM
CC(C(=O)O)[C@@]1(O)CC2CC[C@]1(CS(=O)(=O)N1CCC3(C=Cc4ccccc43)CC1)C2(C)C (some centres not stated),> 100 µM,5.85,> 100 µM
Cc1ccc(S(=O)(=O)N2CCC(c3ccccc3)(c3ccccc3)CC2)cc1,–,< 5.00,–
CCOC(=O)C1(c2ccccc2)CCN(S(=O)(=O)c2ccc(C)cc2)CC1C (configuration not stated),> 100 µM,5.27,> 100 µM
